Results pooled from the literature.
Compare with care: the assays were run in different laboratories.
Read-out: cell growth or viability

Structure (SMILES) | cell line | method | tested at | time | endpoint | value
Cc1nc(Nc2ncc(C(=O)Nc3c(C)cccc3Cl)s2)cc(N2CC[C@H](O)C2)n1 | SU-DHL-6 | ATP luminescence | 10 µM | 72 h | inhibition | 97%
N#CSCc1cc(=O)oc2cc(O)ccc12 | HeLa | SRB | – | – | GI50 | 3.7 µM
Cc1nc(NC(=O)N2CCC[C@H]2C(N)=O)sc1-c1ccnc(C(C)(C)C(F)(F)F)c1 | Detroit 562 | ATP luminescence | – | 5 days | EC50 | 29.4 µM
N#CSCCCCOc1ccc2c(-c3ccccc3)cc(=O)oc2c1 | HeLa | SRB | – | – | GI50 | 25 µM
CCOc1ccc(-c2cc(C(=O)O)c(-c3ccc(Cl)cc3)o2)cc1 | U2OS | MTT | – | 48 h | EC50 | 48 µM
Cc1cc(=O)oc2cc(OCCCCSC#N)ccc12 | HeLa | SRB | – | – | GI50 | 1.9 µM
CCOc1ccc(C(=O)CC(SCc2ccc(Cl)cc2)C(=O)OC)cc1 (stereo not shown) | U2OS | MTT | – | 48 h | EC50 | 15.7 µM
CCC(=CCc1c(O)cc2c(c1O)C(=O)C[C@H](c1ccccc1O)O2)CC | HeLa | MTT | 120 µM | 48 h | inhibition | 81.5%
CCOC(=O)c1cc(-c2ccc(OCC)cc2)oc1-c1ccc(Cl)cc1 | U2OS | MTT | – | 48 h | EC50 | 190 µM
CCC(=CCc1c(O)cc2c(c1O)C(=O)CC(c1ccc(O)cc1)O2)CC (stereo in doubt) | HeLa | MTT | 6.25 µM | 48 h | inhibition | 9.54%
